Each compound was assayed on B16 (assay: Drug concentration required to inhibit B16 cell growth by 50% after 72 hours of incubation). Settings: Mus musculus, B16, 72 h.
Assay type: functional, cell-based
In short: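 B16 murine melanoma cells grown in DMEM-glutaMAX with 10% FBS, penicillin and streptomycin, 37 °C, 5% CO2; harvested by trypsinization and plated 20 h before dosing. 2 × 10⁴ exponentially growing cells per well exposed to a range of drug concentrations for 72 h at 37 °C; MTS added for a further 3 h; absorbance read at 492 nm; IC50 = 50% growth inhibition.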
With CN(C)CCC/N=C(\N)c1ccc(-c2ccc(-c3nc4cc(/C(N)=N/CCCN(C)C)ccc4[nH]3)o2)cc1 the IC50 was greater than 100 µM. In the case of N=C(N)c1ccc(-c2ccc(-c3ccc(C(=N)N)cc3)o2)cc1 [FURAMIDINE], the IC50 is reported as 9.2 µM. CN(C)CCCC(=O)Nc1ccc(-c2ccc(-c3ccc(NC(=O)CCCN(C)C)cc3)o2)cc1 gave an IC50 of 2.3 µM. With N=C(N)c1ccc(-c2ccc(-c3nc4ccccc4[nH]3)o2)cc1 the IC50 was 51.4 µM. COc1ccc(-c2ccc(-c3ccc(C4=NCCN4)cc3)o2)cc1 gave an IC50 of 1.7 µM. With COc1ccc(-c2ccc(-c3ccc(C(=N)N)cc3)o2)cc1 the IC50 was 3.5 µM. With CN(C)CCC/N=C(\N)c1ccc(-c2ccc(-c3ccc(/C(N)=N/CCCN(C)C)cc3)o2)cc1 the IC50 was 2.5 µM. With c1cc(-c2ccc(-c3ccc(C4=NCCN4)cc3)o2)ccc1C1=NCCN1 the IC50 was 1.1 µM. N=C(N)c1ccc2[nH]c(-c3ccc(-c4ccc(N)cc4)o3)nc2c1 showed an IC50 greater than 100 µM. Work on c1ccc2[nH]c(-c3ccc(-c4ccc(C5=NCCN5)cc4)o3)nc2c1 yielded an IC50 of 8.6 µM. N=C(N)c1ccc(-c2ccc(-c3nc4cc(C(=N)N)ccc4[nH]3)o2)cc1 was tested, and the IC50 was 43.2 µM.

Reference: ChEMBL document CHEMBL1135406, “Distribution of furamidine analogues in tumor cells: influence of the number of positive charges” (J Med Chem, 2002)
